From ChEMBL document CHEMBL3785037, “Compound profiling and 3D-QSAR studies of hydrazone derivatives with activity against intracellular Trypanosoma cruzi” (Bioorg Med Chem, 2016)

What was measured:
Trypanosoma cruzi = test: Antitrypanosomal activity against intracellular amastigotes stage of recombinant Trypanosoma cruzi Tulahuen expressing beta galactosidase infected in NIH/3T3 cells assessed as growth inhibition after 4 days by HTS-ready assay; format: functional, organism-based; conditions: NIH3T3, 96 h
Summary of the method: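 NIH-3T3 fibroblasts were mixed 1:1 with β-galactosidase-expressing Tulahuen trypomastigotes from LLC-MK2 culture supernatants, at 1x10^3 cells/well, onto pre-dispensed compounds (50 to 0.00085 μM, DMSO ≤0.5%). Cultures were held 4 days at 37 °C, 5% CO2. Resorufin-β-D-galactopyranoside (5 µM in PBS with Igepal) was added for 4 h at room temperature, and fluorescence was read at 531/595 nm. Untreated parasites served as negative control.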

[1] = Cytotoxicity against mouse NIH/3T3 cells after 4 days by CellTiter-Glo luminiscence assay; format: cell-based, NIH3T3; conditions: read-out: TC50
Summary of the method: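 Mouse embryonic fibroblasts were seeded at 1x10^3 cells/well onto pre-dispensed compounds (top concentration 100 μM) for 4 days at 37 °C, 5% CO2. Controls were 0.5% DMSO (100% viable) and amphotericin B 50 μM (100% toxicity). Viability was measured as ATP by CellTiter-Glo luminescence at room temperature. TC50 was obtained by nonlinear regression.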

HepG2 = test: Cytotoxicity against human HepG2 cells 48 hrs by CellTiter-Glo luminiscence assay; format: functional; conditions: HepG2, 48 h, read-out: TC50 (the source's name)
Summary of the method: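 Human hepatoma cells were plated at 3,000 cells/well onto pre-dispensed compounds, handled as for the fibroblast assay, and incubated 48 h at 37 °C, 5% CO2. ATP-based viability was read by CellTiter-Glo luminescence after room-temperature incubation. TC50 was obtained by nonlinear regression.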

[2] = Selectivity index, ratio of TC50 for mouse NIH/3T3 cells to IC50 for amastigotes stage of recombinant Trypanosoma cruzi Tulahuen expressing beta galactosidase infected in NIH/3T3 cells; format: toxicity, cell-based; conditions: read-out: Selectivity Index

Structure (SMILES) | IC50 (Trypanosoma cruzi; read-out: IC50) [µM] | IC50 (Trypanosoma cruzi; read-out: pIC50 (converted)) [µM] | CC50 at 96 h [1] [µM] | CC50 (HepG2) [µM] | selectivity ratio [2]
Clc1ccc(-c2csc(N/N=C/c3ccccn3)n2)cc1 | 1.86 | 1.86 | > 50.1 | > 100 | 26.9
C/C(=N\Nc1nc(-c2ccccc2)c(C)s1)c1ccc(Cl)c(Cl)c1 | 4.9 | 4.9 | 28.2 | > 100 | –
Clc1ccc(-c2csc(N/N=C/c3ccccn3)n2)cc1Cl | 0.79 | 0.794 | 10.7 | > 100 | –
C/C(=N\Nc1nc(-c2cccc3ccccc23)cs1)c1ccccn1 | 0.93 | 0.933 | 4.47 | > 100 | –
C/C(=N\N=C1\SC(C(C)C)C(=O)N1c1ccccc1)c1ccc(Cl)c(Cl)c1 (configuration not stated) | > 50.1 | – | > 50.1 | > 100 | –
Cc1ccc(-c2csc(N/N=C/c3ccccn3)n2)cc1 | 2.63 | 2.63 | 43.6 | > 100 | –
Cc1ccccc1SC/C=N/NC(N)=S | 4.9 | 4.9 | > 50.1 | > 100 | –
Cc1ccc(C)c(SC/C=N/NC(N)=S)c1 | 3.24 | 3.24 | 20.9 | > 100 | –
C/C(=N\Nc1nc(-c2ccc(Br)cc2)cs1)c1ccccn1 | 1 | 1 | 3.98 | 85.1 | –
C/C(=N\Nc1nc(-c2ccc([N+](=O)[O-])cc2)cs1)c1ccccn1 | 1.26 | 1.26 | 20.9 | > 100 | –
O=[N+]([O-])c1cccc(-c2csc(N/N=C/c3ccccn3)n2)c1 | 1.62 | 1.62 | 38 | > 100 | 23.5
O=[N+]([O-])c1ccc(-c2csc(N/N=C/c3ccccn3)n2)cc1 | 11 | – | > 50.1 | > 100 | –
CC/C(=N\Nc1nc(-c2cccc([N+](=O)[O-])c2)cs1)c1cccc(Br)c1 | 22.9 | 22.9 | 38 | > 100 | –
CC/C(=N\Nc1nc(-c2ccc(OC)cc2)cs1)c1cccc(Br)c1 | 30.2 | 30.2 | > 50.1 | > 100 | –
C/C(=N\Nc1nc(-c2ccc(Cl)c(Cl)c2)cs1)c1ccccn1 | 1.26 | 1.26 | 2.34 | > 100 | –
Cc1ccc(SC/C=N/NC(N)=S)cc1 | 6.46 | 6.46 | > 50.1 | > 100 | –
C/C(=N\Nc1nc(-c2ccc(F)cc2)cs1)c1ccccn1 | 1.32 | 1.32 | 4.9 | 91.2 | –
Brc1ccc(-c2csc(N/N=C/c3ccccn3)n2)cc1 | 2.24 | 2.24 | 14.1 | > 100 | –
C/C(=N\Nc1nc(C)cs1)c1ccc(Cl)c(Cl)c1 | 8.32 | 8.32 | 38.9 | > 100 | –
Cc1cccc(SC/C=N/NC(N)=S)c1 | 3.24 | 3.24 | > 50.1 | > 100 | –
C/C(=N\Nc1nc(-c2ccc(Br)cc2)c(C)s1)c1ccccn1 | 1.35 | 1.35 | 2 | > 100 | –
Cc1sc(N/N=C/c2ccccn2)nc1-c1ccc(Br)cc1 | 1.38 | 1.38 | 18.6 | > 100 | –
C/C(=N\N=C1\SC(C)C(=O)N1c1ccccc1)c1ccc(Cl)c(Cl)c1 (configuration not stated) | > 50.1 | – | > 50.1 | > 100 | –
C/C(=N\Nc1nc(-c2ccc(Cl)cc2)cs1)c1ccccn1 | 1.05 | 1.05 | 5.25 | > 100 | –
C/C(=N\Nc1nc(-c2ccc(C)cc2)cs1)c1ccccn1 | 1.7 | 1.7 | 4.47 | > 100 | –

Structure (SMILES) | IC50 (Trypanosoma cruzi; read-out: IC50) [µM] | IC50 (Trypanosoma cruzi; read-out: pIC50 (converted)) [µM] | CC50 at 96 h [1] [µM] | CC50 (HepG2) [µM] | selectivity ratio [2]
COc1ccc(SC/C=N/NC(N)=S)cc1 | 17.4 | 17.4 | 0.52 | > 100 | –
CC/C(=N\Nc1nc(-c2ccccc2)cs1)c1cccc(Br)c1 | 18.2 | 18.2 | 26.3 | > 100 | –
NC(=S)N/N=C/CSc1ccc(Br)cc1 | 1.62 | 1.62 | 28.8 | 53.7 | –
CNC(=S)N/N=C(\C)c1ccc(Cl)c(Cl)c1 | 17 | – | > 50.1 | > 100 | –
COc1ccc(-c2csc(N/N=C(\C)c3ccccn3)n2)cc1 | 2.24 | 2.24 | 3.47 | > 100 | –
NC(=S)N/N=C/CSc1cccc(Cl)c1 | 1.78 | 1.78 | > 50.1 | > 100 | 28.1
C/C(=N\N=C(\N)S)c1ccc(Cl)c(Cl)c1 | 0.63 | – | 17.8 | 43.6 | –
C/C(=N\Nc1nc(-c2ccc(F)cc2)cs1)c1ccc(Cl)c(Cl)c1 | 16.2 | 16.2 | 28.2 | > 100 | –
NC(=S)N/N=C/CSc1cc(Cl)ccc1Cl | 2.57 | 2.57 | > 50.1 | > 100 | –
NC(=S)N/N=C/CSc1ccccc1 | 9.33 | 9.33 | 3.55 | > 100 | –
NC(=S)N/N=C/CSc1ccc(Cl)cc1 | 2.09 | 2.09 | 39.8 | 75.9 | –
NC(=S)N/N=C/CSc1ccccc1Cl | 3.09 | 3.09 | > 50.1 | > 100 | –
CCC1S/C(=N/N=C(\C)c2ccc(Cl)c(Cl)c2)N(c2ccccc2)C1=O (configuration not stated) | > 50.1 | – | > 50.1 | > 100 | –
C(=N\Nc1nc(-c2ccccc2)cs1)/c1ccccn1 | 2.19 | 2.19 | 17 | > 100 | –
COc1ccc(-c2csc(N/N=C(\C)c3ccc(Cl)c(Cl)c3)n2)cc1 | 17 | 17 | > 50.1 | > 100 | –
CC/C(=N\Nc1nc(-c2ccc(C)cc2)cs1)c1cccc(Br)c1 | 26.3 | 26.3 | > 50.1 | > 100 | –
C/C(=N\Nc1nc(-c2cccc([N+](=O)[O-])c2)cs1)c1ccccn1 | 0.89 | 0.891 | 3.63 | > 100 | –
C(=N\Nc1nc(-c2cccc3ccccc23)cs1)/c1ccccn1 | 3.39 | 3.39 | 7.24 | > 100 | –
CC/C(=N\Nc1nc(-c2ccc(Br)cc2)c(C)s1)c1cccc(Br)c1 | 24.6 | 24.5 | 33.1 | > 100 | –
C/C(=N\Nc1nc(-c2ccc(Cl)cc2Cl)cs1)c1ccccn1 | 1.55 | 1.55 | 2 | > 100 | –
COc1ccc(-c2csc(N/N=C/c3ccccn3)n2)cc1 | 2.69 | 2.69 | 11.5 | > 100 | –
C/C(=N\Nc1nc(-c2ccccc2)cs1)c1ccccn1 | 1.12 | 1.12 | 3.89 | 91.2 | –
Clc1ccc(-c2csc(N/N=C/c3ccccn3)n2)c(Cl)c1 | 1.05 | 1.05 | 14.5 | > 100 | –
Fc1ccc(-c2csc(N/N=C/c3ccccn3)n2)cc1 | 2.29 | 2.29 | > 50.1 | 18.2 | –
NC(=S)N/N=C/CSc1ccc(F)cc1 | 5.89 | 5.89 | > 50.1 | > 100 | –
